In ChEMBL document CHEMBL3994592, “Antimicrobial Oligophenalenone Dimers from the Soil Fungus Talaromyces stipitatus” (J Nat Prod, 2016):
In brackets after ≈: the same amount, converted by molar mass.

Experiments:
Staphylococcus aureus = test: Antibacterial activity against Staphylococcus aureus ATCC 6538 after 24 hrs; type: functional; details: ATCC 6538, 24 h
How it was run: (§1)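 Broth microdilution in LB. Precultures were grown 24 h at 37 °C in 10 mL LB and diluted 1/1000 (OD600 0.01) into 96-well plates. Two-fold serial dilutions were made from 10 mg/mL stocks, 2 µL per 200 µL medium. Plates were incubated 24 h at 37 °C and OD read at 595 nm. MIC is the concentration giving a 90% decrease versus DMSO-only control, obtained by curve fitting.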

Enterococcus faecalis = test: Antibacterial activity against Enterococcus faecalis CIP 103014 after 24 hrs; type: functional; details: CIP 103014, 24 h; how it was run: as §1
HeLa = test: Cytotoxicity against human HeLa cells assessed as reduction in cell viability by MTT assay; type: functional, cell-based
How it was run: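 HeLa cells were seeded at 2500 cells/well, incubated overnight, then exposed in exponential growth to a range of concentrations for four doubling times. Viability was measured by MTT, 4 h at 37 °C, with formazan read at 560 nm. Concentration inhibiting growth by 50% versus untreated controls was taken from dose-survival curves. At least three independent experiments, each in duplicate; cisplatin served as control.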

Escherichia coli = test: Antibacterial activity against Escherichia coli ATCC 8739 after 24 hrs; type: functional; details: ATCC 8739, ATCC 8739, 24 h; how it was run: as §1
[1] = system: Staphylococcus haemolyticus; test: Antibacterial activity against Staphylococcus haemolyticus MNHN26 after 24 hrs; type: functional; details: MNHN26, 24 h; how it was run: as §1

Row | Structure (SMILES) | MIC90 (Staphylococcus aureus) | MIC90 (Enterococcus faecalis) | MIC (Escherichia coli) | IC50 (HeLa) | MIC90 [1]
1 | CC(=O)O[C@H]1[C@@H]2C(=O)c3c(C)cc(O)c4c3[C@@]1(COC4=O)C1=C2c2c(C)cc(O)c3c2[C@@](O)(COC3=O)C1=O | 29.3 µg/mL (≈ 55 µM) | > 30 µg/mL | > 100 µg/mL | > 100 µM | > 30 µg/mL
2 | CC(=O)O[C@H]1[C@@H]2C(=O)c3c(C)cc(O)c4c3[C@@]1(COC4=O)c1c(O)c(C=O)c3cc(O)cc(C)c3c12 | > 50 µg/mL | > 50 µg/mL | > 100 µg/mL | > 50 µM | > 50 µg/mL
3 | CC(=O)O[C@H]1[C@@H]2C(=O)c3c(C)cc(O)c4c3[C@@]1(COC4=O)c1c(O)c3c4c(c(O)cc(C)c4c12)C(=O)OC3 | 5.2 µg/mL (≈ 10.1 µM) | 2.4 µg/mL (≈ 4.65 µM) | > 100 µg/mL | – | 9.5 µg/mL (≈ 18.4 µM)
4 | CN(C)[C@@H]1C(O)=C(C(N)=O)C(=O)[C@@]2(O)C(O)=C3C(=O)c4c(O)cccc4[C@@](C)(O)[C@H]3C[C@@H]12 [TETRACYCLINE] | 0.05 µg/mL (≈ 0.113 µM) | 0.4 µg/mL (≈ 0.9 µM) | – | – | 29.5 µg/mL (≈ 66.4 µM)

More lines, main results first:

Row | MIC90 (Staphylococcus aureus) | MIC90 (Enterococcus faecalis) | MIC (Escherichia coli) | Structure (SMILES) | IC50 (HeLa) | MIC90 [1]
5 | 5 µg/mL (≈ 9.17 µM) | > 30 µg/mL | > 100 µg/mL | CO[C@@]12c3c(C)cc(O)c4c3C(=C(O)[C@@H]1[C@]13COC(=O)c5c(O)cc(C)c(c51)C(=O)[C@H]2[C@@H]3OC(C)=O)C=NC4=O | 49.5 µM | 20.4 µg/mL (≈ 37.4 µM)
6 | 15.6 µg/mL (≈ 28.5 µM) | > 30 µg/mL | > 100 µg/mL | CO[C@H]1OC(=O)c2c(O)cc(C)c3c4c(c(O)c1c23)[C@]12COC(=O)c3c(O)cc(C)c(c31)C(=O)[C@H]4[C@@H]2OC(C)=O | > 50 µM | > 30 µg/mL
